Reference: ChEMBL document CHEMBL1155590, “Two novel cytotoxic benzofuran derivatives from Brazilian propolis” (2000)
≈ marks a conversion by molar mass, not a printed value.

Assays:
Type in all cases: functional
[1] = (§1) Cytotoxicity against mouse 26-L5 cells by MTT assay; details: read-out: ED50 (the source's name)
How it was run: (§2)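 MTT viability read-out, run by a previously described method. Cells were highly liver-metastatic murine colon 26-L5 carcinoma and human HT-1080 fibrosarcoma.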

HT-1080 = test: Cytotoxicity against human HT1080 cells by MTT assay; details: for EC50: read-out: ED50 (the source's name); how it was run: as §2
Mus musculus = species: Mus musculus; test: as §1; how it was run: as §2

Row | Compound | EC50 [1] | EC50 (HT-1080) | Activity (Mus musculus) | Activity (HT-1080)
1 | COc1ccc(-c2oc3cc(O)cc(O)c3c(=O)c2O)cc1 [KAEMPFERIDE] | < 8 µg/mL | < 8 µg/mL |  | 
2 | COc1ccc(-c2oc3cc(O)cc(O)c3c(=O)c2OC)cc1 [ERMANIN] | < 8 µg/mL | < 8 µg/mL |  | 
3 | COc1ccc(-c2oc3cc(O)c(OC)c(O)c3c(=O)c2O)cc1 [BETULETOL] | < 8 µg/mL | < 8 µg/mL |  | 
4 | C=C(C)C1Cc2cc(/C=C/C(=O)O)cc(CC=C(C)C)c2O1 (configuration not stated) |  |  | Not toxic | Not toxic
5 | COc1cc([C@@H]2c3c(oc4cc(C(C)=O)c(O)cc34)C(=O)C[C@H]2COC(C)=O)ccc1O [PROPOLIS-BENZOFURAN B] | 13.7 µg/mL (≈ 31.2 µM) | 43.2 µg/mL (≈ 98.5 µM) |  | 
6 | COc1cc([C@@H]2OC=C(c3cc4cc(O)c(C(C)=O)cc4o3)C[C@H]2COC(C)=O)ccc1O [PROPOLIS-BENZOFURAN A] | 12.4 µg/mL (≈ 27.4 µM) | 13.9 µg/mL (≈ 30.7 µM) |  | 
